Assay results as given in ChEMBL document CHEMBL1156133, “Losartan-antioxidant hybrids: novel molecules for the prevention of hypertension-induced cardiovascular damage” (J Med Chem, 2009).
Calls of active or inactive are those of the source. The calls are words filed in the database; no cut-off is given here.

Tests used:
Rattus norvegicus [1] = experiment: Antihypertensive activity in Wistar rat assessed as normalization of L-NAME-induced aorta thickness at 10 mg/kg/day, po for 4 weeks; type: functional, organism-based
Outline: (§1)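 L-NAME (20 mg/kg/day, drinking water, 8 weeks) hypertensive two-month-old male Wistar rats; treatments in drinking water daily for the last 4 weeks. Systolic pressure by tail-cuff in conscious animals. At sacrifice heart weighed (corrected to body weight); aortic rings from descending thoracic aorta, formaldehyde-flushed, media thickness by planimetry. Mean ± SEM of 10 rats.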

VSMC = experiment: Displacement of [125I]angiotensin II from angiotensin 2 receptor in Wistar rat VSMC cells by gamma-counter; type: cell-based; design: concentration or dose not given beside the values
Outline: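 Rat aortic VSMC (collagenase-derived primary cultures, passages 3-5) resuspended in Tris-glucose-NaCl buffer pH 7.4 at 0.5 μg/μL protein; 125 μg protein incubated 45 min with 0.15 nM 125I-angiotensin II plus compound. Bound separated by centrifugation, pellet washed with cold 0.15 M NaCl, gamma counted; nonspecific binding with 10^-4 M angiotensin II.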

Rattus norvegicus [2] = experiment: Antihypertensive activity in L-NAME-induced Wistar rat assessed as decrease in blood Na+ level at 20 mg/kg/day, po for last 4 weeks measured after 8 weeks; type: functional
Outline: (§2)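 Two-month-old male Wistar rats given L-NAME in drinking water (20 mg/kg/day) for 8 weeks. From week 4, treatment is given daily in drinking water during 12.00–18.00 h, at the dose stated in the line. Ten rats per group. Sacrificed under halothane between 9.00 and 10.00 h. Serum is measured on an automatic analyzer. Mean ± SEM, nonparametric statistics.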

Rattus norvegicus [3] = experiment: Antihypertensive activity in Wistar rat assessed as normalization of L-NAME-induced heart weight at 20 mg/kg/day, po for 4 weeks in presence of L-NAME; type: functional, organism-based; conditions: 28 mg/kg, in the assay text read “28 mg/kg/day” for “20 mg/kg/day”; outline: as §1
Rattus norvegicus [4] = experiment: Antihypertensive activity in L-NAME-induced Wistar rat assessed as decrease in blood urea level at 20 mg/kg/day, po for last 4 weeks measured after 8 weeks; type: functional; outline: as §2
Rattus norvegicus [5] = experiment: Antihypertensive activity in L-NAME-induced Wistar rat assessed as decrease in blood […] level at 20 mg/kg/day, po for last 4 weeks measured after 8 weeks; type: functional; outline: as §2
Rattus norvegicus [6] = experiment: Antihypertensive activity in L-NAME-induced Wistar rat assessed as decrease in blood protein level at 20 mg/kg/day, po for last 4 weeks measured after 8 weeks; type: functional; outline: as §2
Rattus norvegicus [7] = experiment: Antihypertensive activity in L-NAME-induced Wistar rat assessed as decrease in blood cholesterol level at 20 mg/kg/day, po for last 4 weeks measured after 8 weeks; type: functional; outline: as §2
Rattus norvegicus [8] = experiment: Antihypertensive activity in L-NAME-induced Wistar rat assessed as decrease in blood ALT level at 20 mg/kg/day, po for last 4 weeks measured after 8 weeks; type: functional; outline: as §2
Rattus norvegicus [9] = experiment: Antihypertensive activity in L-NAME-induced Wistar rat assessed as decrease in blood LDH level at 20 mg/kg/day, po for last 4 weeks measured after 8 weeks; type: functional; outline: as §2
Rattus norvegicus [10] = experiment: Antihypertensive activity in Wistar rat assessed as normalization of L-NAME-induced systolic blood pressure at 10 mg/kg/day, po for 4 weeks; type: functional, organism-based; conditions: Artery; outline: as §1
Rattus norvegicus [11] = experiment: Antihypertensive activity in L-NAME-induced Wistar rat assessed as decrease in blood AST level at 20 mg/kg/day, po for last 4 weeks measured after 8 weeks; type: functional; outline: as §2
[12] = Antioxidant activity assessed as inhibition of oxidation of chromogen (ABTS) measured per mmol/L of product by total antioxidant assay; type: functional
Outline: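 Total antioxidant status kit: inhibition of ABTS oxidation by metmyoglobin and hydrogen peroxide, followed at 600 nm absorbance; antioxidant ability proportional to absorbance reduction, expressed as mM. Compounds tested at 1 mmol/L.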

Rattus norvegicus [13] = experiment: Antihypertensive activity in L-NAME-induced Wistar rat assessed as decrease in blood calcium level at 20 mg/kg/day, po for last 4 weeks measured after 8 weeks; type: functional; outline: as §2
Rattus norvegicus [14] = experiment: Antihypertensive activity in L-NAME-induced Wistar rat assessed as decrease in blood creatinine level at 20 mg/kg/day, po for last 4 weeks measured after 8 weeks; type: functional; outline: as §2
Rattus norvegicus [15] = experiment: Antihypertensive activity in L-NAME-induced Wistar rat assessed as decrease in blood triglyceride level at 20 mg/kg/day, po for last 4 weeks measured after 8 weeks; type: functional; outline: as §2
Rattus norvegicus [16] = experiment: Antihypertensive activity in L-NAME-induced Wistar rat assessed as decrease in blood glucose level at 20 mg/kg/day, po for last 4 weeks measured after 8 weeks; type: functional; outline: as §2
Rattus norvegicus [17] = experiment: Antihypertensive activity in Wistar rat assessed as normalization of L-NAME-induced systolic blood pressure at 20 mg/kg/day, po for 4 weeks; type: functional, organism-based; conditions: Artery; outline: as §1
Rattus norvegicus [18] = experiment: Antihypertensive activity in L-NAME-induced Wistar rat assessed as decrease in blood protein level at 28 mg/kg/day, po for last 4 weeks measured after 8 weeks; type: functional; outline: as §2
Rattus norvegicus [19] = experiment: Antihypertensive activity in Wistar rat assessed as normalization of L-NAME-induced collagen 1 level in vessel walls at 28 mg/kg/day, po for 4 weeks in presence of losartan; type: functional, organism-based
Outline: (§3)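 Male Wistar rats on L-NAME in drinking water (20 mg/kg/day) for 8 weeks, treatments in drinking water for the last 4 weeks. Thoracic aorta lysates run on SDS-PAGE and Western blotted for collagen type I, fibronectin or HNE-lysine, with β-tubulin as loading control; ECL detection, densitometry. Expressed as percent of basal; mean ± SEM of 10 experiments.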

Rattus norvegicus [20] = experiment: Antihypertensive activity in L-NAME-induced Wistar rat assessed as decrease in blood urea level at 28 mg/kg/day, po for last 4 weeks measured after 8 weeks; type: functional; outline: as §2
Rattus norvegicus [21] = experiment: Antihypertensive activity in L-NAME-induced Wistar rat assessed as decrease in blood ALT level at 28 mg/kg/day, po for last 4 weeks measured after 8 weeks; type: functional; outline: as §2
Rattus norvegicus [22] = experiment: Antihypertensive activity in Wistar rat assessed as normalization of L-NAME-induced fibronectin content in vessel walls at 28 mg/kg/day, po for 4 weeks in presence of losartan; type: functional, organism-based; outline: as §3
Rattus norvegicus [23] = experiment: Antihypertensive activity in L-NAME-induced Wistar rat assessed as decrease in blood cholesterol level at 28 mg/kg/day, po for last 4 weeks measured after 8 weeks; type: functional; outline: as §2
Rattus norvegicus [24] = experiment: Antihypertensive activity in L-NAME-induced Wistar rat assessed as decrease in blood LDH level at 28 mg/kg/day, po for last 4 weeks measured after 8 weeks; type: functional; outline: as §2
Rattus norvegicus [25] = experiment: Antihypertensive activity in Wistar rat assessed as normalization of L-NAME-induced HNE-lysine accumulation in vessel walls at 28 mg/kg/day, po for 4 weeks in presence of losartan; type: functional, organism-based; outline: as §3
Rattus norvegicus [26] = experiment: Antihypertensive activity in L-NAME-induced Wistar rat assessed as decrease in blood triglyceride level at 28 mg/kg/day, po for last 4 weeks measured after 8 weeks; type: functional; outline: as §2
Rattus norvegicus [27] = experiment: Antihypertensive activity in L-NAME-induced Wistar rat assessed as decrease in blood Na+ level at 28 mg/kg/day, po for last 4 weeks measured after 8 weeks; type: functional; outline: as §2
Rattus norvegicus [28] = experiment: Antihypertensive activity in Wistar rat assessed as normalization of L-NAME-induced heart weight at 28 mg/kg/day, po for 4 weeks in presence of L-NAME; type: functional, organism-based; outline: as §1
Rattus norvegicus [29] = experiment: Antihypertensive activity in L-NAME-induced Wistar rat assessed as decrease in blood creatinine level at 28 mg/kg/day, po for last 4 weeks measured after 8 weeks; type: functional; outline: as §2
Rattus norvegicus [30] = experiment: Plasma concentration in po dosed Wistar rat assessed as losartan level after 4 weeks; type: ADME, organism-based; conditions: in vivo, 672 h
Outline: (§4)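 Separate groups of Wistar rats dosed in drinking water for 4 weeks (n = 4-6 per group), then sacrificed and plasma analyzed by HPLC-MS/MS (triple quadrupole, electrospray), isocratic MeOH/water with 0.1% formic acid, 40 °C. Two plasma samples per animal; mean ± SEM.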

Rattus norvegicus [31] = experiment: Antihypertensive activity in L-NAME-induced Wistar rat assessed as decrease in blood […] level at 28 mg/kg/day, po for last 4 weeks measured after 8 weeks; type: functional; outline: as §2
Rattus norvegicus [32] = experiment: Plasma concentration in po dosed Wistar rat assessed as EXP-3174 level after 4 weeks; type: ADME, organism-based; conditions: in vivo, 672 h; outline: as §4
[33] = Solubility in water assessed as nonhydrolzed drug level after 2 days; type: physicochemical; conditions: read-out: Activity
Rattus norvegicus [34] = experiment: Antihypertensive activity in L-NAME-induced Wistar rat assessed as decrease in blood calcium level at 28 mg/kg/day, po for last 4 weeks measured after 8 weeks; type: functional; outline: as §2
Rattus norvegicus [35] = experiment: Plasma concentration in po dosed Wistar rat assessed as 3-(3,4-Dihydroxy-phenyl)propionic Acid 2-butyl-5-chloro-3-[2'-(2H-tetrazol-5-yl)-biphenyl-4-ylmethyl]-3H-imidazol-4-ylmethylester level after 4 weeks; type: ADME, organism-based; conditions: in vivo, 672 h; outline: as §4
Rattus norvegicus [36] = experiment: Antihypertensive activity in L-NAME-induced Wistar rat assessed as decrease in blood AST level at 28 mg/kg/day, po for last 4 weeks measured after 8 weeks; type: functional; outline: as §2
Rattus norvegicus [37] = experiment: Antihypertensive activity in L-NAME-induced Wistar rat assessed as decrease in blood glucose level at 28 mg/kg/day, po for last 4 weeks measured after 8 weeks; type: functional; outline: as §2
Rattus norvegicus [38] = experiment: Antihypertensive activity in Wistar rat assessed as normalization of L-NAME-induced systolic blood pressure at 28 mg/kg/day, po for 4 weeks; type: functional, organism-based; conditions: Artery; outline: as §1

## CCCCc1nc(Cl)c(CO)n1Cc1ccc(-c2ccccc2-c2nnn[nH]2)cc1 [LOSARTAN]
Rattus norvegicus [1]
  Activity: inactive
VSMC
  Activity: 53%
Rattus norvegicus [2]
  Activity: 151 mmol/L
Rattus norvegicus [3]
  Activity: Active
Rattus norvegicus [4]
  Activity: 24 mg/dL
Rattus norvegicus [5]
  Activity: 4.7 mmol/L
Rattus norvegicus [6]
  Activity: 5 g/dL
Rattus norvegicus [7]
  Activity: 48 mg/dL
Rattus norvegicus [8]
  Activity: 24 IU/L
Rattus norvegicus [9]
  Activity: 622 IU/L
Rattus norvegicus [10]
  Activity: inactive
Rattus norvegicus [11]
  Activity: 91 IU/L
[12]
  Activity: 0.04 mmol/L
Rattus norvegicus [13]
  Activity: 8.3 mg/dL
Rattus norvegicus [14]
  Activity: 0.42 mg/dL
Rattus norvegicus [15]
  Activity: 65 mg/dL
Rattus norvegicus [16]
  Activity: 149 mg/dL
Rattus norvegicus [17]
  Activity: Active

## CCCCc1ncc(COC(=O)C2(C)CCc3c(C)c(O)c(C)c(C)c3O2)n1Cc1ccc(-c2ccccc2-c2nnn[nH]2)cc1 (centres undefined)
VSMC
  Activity: 65%
[12]
  Activity: 0.27 mmol/L

## CCCCc1ncc(COC(=O)Cc2cc(C(C)(C)C)c(O)c(C(C)(C)C)c2)n1Cc1ccc(-c2ccccc2-c2nnn[nH]2)cc1
VSMC
  Activity: 77%
[12]
  Activity: 0.24 mmol/L

## CCCCc1nc(Cl)c(COC(=O)CCc2ccc(O)c(O)c2)n1Cc1ccc(-c2ccccc2-c2nnn[nH]2)cc1
Rattus norvegicus [18]
  Activity: 4.5 g/dL
Rattus norvegicus [19]
  Activity: Active
Rattus norvegicus [20]
  Activity: 24 mg/dL
Rattus norvegicus [1]
  Activity: inactive
Rattus norvegicus [21]
  Activity: 24 IU/L
Rattus norvegicus [22]
  Activity: Active
VSMC
  Activity: 59%
Rattus norvegicus [23]
  Activity: 52 mg/dL
Rattus norvegicus [3]
  Activity: Active
Rattus norvegicus [24]
  Activity: 561 IU/L
Rattus norvegicus [25]
  Activity: Active
Rattus norvegicus [26]
  Activity: 52 mg/dL
Rattus norvegicus [27]
  Activity: 151 mmol/L
Rattus norvegicus [28]
  Activity: Active
Rattus norvegicus [29]
  Activity: 0.42 mg/dL
Rattus norvegicus [30]
  concentration: 8 nM
Rattus norvegicus [31]
  Activity: 4.6 mmol/L
Rattus norvegicus [32]
  concentration: 13 nM
[33]
  remaining at 48 h: 95.9%
Rattus norvegicus [34]
  Activity: 8.6 mg/dL
Rattus norvegicus [35]
  concentration: 171 nM
Rattus norvegicus [36]
  Activity: 83 IU/L
Rattus norvegicus [37]
  Activity: 154 mg/dL
Rattus norvegicus [38]
  Activity: Active
[12]
  Activity: 0.31 mmol/L

## CCCCc1nc(Cl)c(COC(=O)Cc2cc(C(C)(C)C)c(O)c(C(C)(C)C)c2)n1Cc1ccc(-c2ccccc2-c2nnn[nH]2)cc1
VSMC
  Activity: 65%
[12]
  Activity: 0.16 mmol/L
